Screening data as filed in PubChem.
The sample as a whole holds a higher share of hits than the screen did.
H69AR growth 86K – growth inhibitors of human H69AR lung tumor cells; hit rate 6% among 85,000; viability, % at 10 µM; H69AR lung tumor viability, ATP luminescence, 72 h; active compounds read low;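 active = viability at or below 40%; inactive = viability above 40%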;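 note: multidrug resistant small cell line overexpressing MRP-1 efflux transporter; 100% = mean luminescence of untreated control wells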
Fibroblast inh – blocks proliferation of human lung fibroblasts. viability, % at 10 µM. LL 47 human lung fibroblast viability, ATP luminescence; active compounds read low. hit rate 1.1% among 85,000. AID 719;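 active = viability at or below 50% in the single dose screen; inactive = viability above 50%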;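 note: compound exposure lasted 72 h before the ATP readout; 100% = median luminescence of untreated cell-only wells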
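Assay system: human lung fibroblast line LL 47, low passage. Input: 1,150 fibroblasts seeded per well. Times: overnight cell rest, 72 h compound treatment at 37 °C. Evaluation: % viability of median cell-only signal. Technique: luminescent ATP detection, CellTiter-Glo. Control set: cell-only wells, no compound.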
HCT116 bCat-KO – beta-catenin-lacking colon tumor cell growth suppression; AID 818; viability, % at 10 µM; HCT116 beta-catenin knockout viability, CellTiter-Glo, 60 h; active compounds read low; hit rate 1.5% among 140,000;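 active = viability at or under a set limit, the compound median less 4 SD, cut at about 6% in these data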;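 note: 0% = Hyamine 1622 control at 20 µM and 100% = untreated cell control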
PTEN del growth – growth suppressors of cells with PTEN tumor suppressor deletion. HCT116 PTEN-null viability, CellTiter-Glo, 60 h; active compounds read low. viability, % at 10 µM. hit rate 1.2% among 140,000;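 active = viability at or below a set limit, 4 SD under the median of all tested compounds, cut at about 3.7% in these data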;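 note: PTEN knockout HCT116 line with beta catenin targeted HCT116 as companion control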
HUVEC inhibit – blocks proliferation of human endothelial cells | viability, % at 10 µM (by protocol) | AID 648 | hit rate 1.1% among 86,000 | HUVEC proliferation, CellTiter-Glo luminescence, 72 h; active compounds read low;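 active = viability at or below 30%; inactive = viability above 30%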;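 note: 100% = median luminescence of DMSO-only cell control wells on each plate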
Active calls of the source: *; . = no result given.

SMILES	H69AR growth 86K	Fibroblast inh	HCT116 bCat-KO	PTEN del growth	HUVEC inhibit
COc1ccc(-c2nnc(NC(=O)C3=COCCO3)o2)cc1	.	.	93	98	.
Clc1cccc(-c2ccc(/C=N/n3cnnc3)o2)c1Cl	106	90	76	78	9.8*
COC(=O)c1cc(Br)c(=O)n(CCc2ccccc2)c1	91	102	90	98	97
O=Cc1c(Sc2ccccn2)nc2ccccn2c1=O	22*	102	78	81	85
CCn1c2ccccc2c2cc(NC(=O)C3CCN(S(=O)(=O)c4cccs4)CC3)ccc21	21*	92	.	.	39
CC(C)(C)C(=O)/C(=C\c1ccc([N+](=O)[O-])cc1)n1cncn1	107	2.1*	1.4*	1.6*	2.1*
O=Cc1c(Sc2ccccc2)nc2ccccn2c1=O	2.6*	64	46	60	69
Cc1onc(-c2ccccc2Cl)c1C(=O)N1CCN(c2ccccc2)CC1	20*	93	70	65	99
O=C(Nc1nc2ccc(S(=O)(=O)N3CCCC3)cc2s1)c1cccs1	36*	89	90	91	59
COc1ccc(C2=NOC(C(=O)NCc3ccc(F)cc3)C2)cc1OC (stereo not drawn)	28*	46*	12	15	47
CN(C)c1ccc(N/C=C/C(=O)c2ccc(F)cc2)cc1	35*	99	39	44	48
c1nc(N2CCC3(CC2)OCCO3)c2[nH]cnc2n1	89	95	93	102	88
CNC1=C(N(C(C)=O)c2ccc(Br)cc2)C(=O)c2ccccc2C1=O	.	.	1.3*	1.4*	.
CCN(CC)c1ccc(/C=N/NC(=O)c2cccc(S(=O)(=O)Nc3ccccc3OC)c2)c(O)c1	.	.	5.3*	10	.
COc1ccc(Cn2c(SCc3ccc(C)cc3)nc3cc(OC)c(OC)cc3c2=N)cc1Cl	.	.	1.2*	1.2*	.
Cc1ccc(-n2nnnc2Sc2ccc(S(=O)(=O)NCCN(C)C)cc2[N+](=O)[O-])cc1	.	.	1.7*	1.6*	.
O=Cc1c(N2CCCCCC2)nc2ccccn2c1=O	102	94	91	91	93
O=C(c1ccc(CNS(=O)(=O)c2ccccc2)cc1)N1CCN(Cc2ccccc2)CC1	88	88	54	53	96
CNC(=O)Nc1cccc(C(F)(F)F)c1	102	94	96	93	98
COc1cc(C2Nc3cccc4cccc(c34)N2)cc(OC)c1O	19*	107	91	89	82
COc1ccc(NC(=O)c2cc(-c3ccccc3)oc2C)cc1	.	.	101	98	.
C/C(=N\NS(=O)(=O)c1ccc(Cl)cc1)c1ccc(O)cc1	.	.	97	93	.
Cc1c(NC(=O)c2cc3nc(-c4ccc(Br)cc4)cc(C(F)(F)F)n3n2)c(=O)n(-c2ccccc2)n1C	0.6*	46*	79	84	103
O=C(CCN1CCC(c2ccccc2)C1)c1cccs1 (stereo not drawn)	.	.	16	2.8*	.
CC(C)(C)c1ccc(/C=C/C(=O)c2ccc(NC3=NCCCS3)cc2)cc1	.	.	1.1*	0.9*	.
SMILES	H69AR growth 86K	Fibroblast inh	HCT116 bCat-KO	PTEN del growth	HUVEC inhibit
O=C(Nc1ncccn1)c1cc([N+](=O)[O-])cc([N+](=O)[O-])c1	.	.	99	81	.
C/C(=N\Nc1nc2c(s1)CCCC2)c1ccccc1	.	.	74	77	.
CCOC(=O)c1ccc(N=c2sc(C(=O)OC)cc(=O)n2Cc2ccco2)cc1	1.3*	69	2.2*	2.2*	29*
C=CCOc1ccc(Br)cc1CNCCCN1CCOCC1	.	.	75	81	.
COc1cc(CNCCc2c[nH]c3ccccc23)ccc1OCc1ccccc1F	.	.	1.4*	1.6*	.
CC1CCC(C(C)C)C(OC(=O)CSc2nc(N)cc(=O)[nH]2)C1 (stereo not drawn)	76	95	73	77	99
CCN(Cc1ccccc1)S(=O)(=O)c1ccc(C(=O)Nc2nnc(C3CC3)o2)cc1	32*	70	18	14	69
Cc1cc(=O)[nH]c2c1cnn2Cc1ccccc1	101	100	87	90	102
COc1ccc(-c2cc(C(=O)Nc3ccc(Cl)cc3Cl)c3ccccc3n2)cc1OC	.	.	5.4*	6	.
O=C(NC1(C(F)(F)F)NC(=O)N(c2ccc(F)cc2)C1=O)c1cccs1 (stereo not drawn)	.	.	97	93	.
COC(=O)c1cc(NC(=O)CC2SC(=Nc3ccccc3)N(CCc3c[nH]c4ccccc34)C2=O)cc(C(=O)OC)c1 (stereo not drawn)	.	.	43	29	.
Cn1c(Cn2nnc3ccccc32)nnc1SCC(=O)Nc1nccs1	.	.	87	95	.
O=C(Oc1ccc(Cl)c2cccnc12)c1cccc([N+](=O)[O-])c1	.	.	26	22	.
